The record followed here is ChEMBL document CHEMBL1138835, “Inhibitors of multiple mutants of Plasmodium falciparum dihydrofolate reductase and their antimalarial activities” (J Med Chem, 2004).

The structures appear in SMILES notation.

Assay [1] has as its system KB. Description: In vitro cytotoxicity against Plasmodium falciparum infected KB cell line. The format is functional, cell-based. The conditions noted are these: Homo sapiens. Summed up: (§1)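 Cytotoxicity (IC50, μM) run against three mammalian lines: Vero (African green monkey kidney fibroblasts), KB (human epidermoid carcinoma) and BC (human breast cancer). Testing followed the Skehan et al. protocol.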

For assay [2], the system named is Vero. Description: In vitro cytotoxicity against Plasmodium falciparum infected vero cell line. Format: functional, cell-based. The conditions noted are these: Chlorocebus sabaeus. Summed up: as §1
In assay [3] the test system is BC. Description: In vitro cytotoxicity against BC cell line. The conditions noted are these: Homo sapiens.
For assay [4], the target named is Bifunctional dihydrofolate reductase-thymidylate synthase (Plasmodium falciparum K1, UniProt P13922, C59R/I164L/S108N). The assay can be described thus: Binding affinity towards mutant dihydrofolate reductase (C59R+S108N+I164L DHFR) of Plasmodium falciparum.
Assay [5] addresses Bifunctional dihydrofolate reductase-thymidylate synthase (Plasmodium falciparum K1, UniProt P13922, C59R/N51I/S108N). Description: Binding affinity towards mutant dihydrofolate reductase (N51I+C59R+S108N DHFR) of Plasmodium falciparum.
In assay [6] the test system is Bifunctional dihydrofolate reductase-thymidylate synthase (Plasmodium falciparum K1), P13922 [UNDEFINED MUTATION]. The assay can be described thus: Ratio of binding affinity for mutant (C59R+S108N+I164L) to that of wild type dihydrofolate reductase. Summed up: (§2)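 Each ratio is Ki for the mutant PfDHFR divided by Ki for wild-type PfDHFR. The recombinant enzymes were expressed in E. coli BL21(DE3)pLysS and purified on methotrexate-Sepharose. Ki was derived assuming inhibitors compete with substrate binding.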

Assay [7] addresses Bifunctional dihydrofolate reductase-thymidylate synthase (Plasmodium falciparum K1) (UniProt P13922). The assay can be described thus: Ratio of binding affinity for mutant (N51I+C59R+S108N) to that of wild type dihydrofolate reductase. Summed up: as §2
The test system of assay [8] is Bifunctional dihydrofolate reductase-thymidylate synthase (Plasmodium falciparum K1), P13922 [UNDEFINED MUTATION]. The assay can be described thus: Ratio of binding affinity for mutant (N51I+C59R+S108N+I164L) to that of wild type dihydrofolate reductase. A digest of the protocol:
as §2

In assay [9] the target is Bifunctional dihydrofolate reductase-thymidylate synthase (Plasmodium falciparum K1, UniProt P13922, C59R/I164L/N51I/S108N). Description: Binding affinity towards mutant dihydrofolate reductase (N51I+C59R+S108N+I164L DHFR) of Plasmodium falciparum.
The test system of assay [10] is BC. Description: Relative antiplasmodial activity to cytotoxicity in Plasmodium falciparum Csl-2 infected BC cells. The format is functional.
Assay [11] concerns KB. Description: Relative antiplasmodial activity to cytotoxicity in Plasmodium falciparum Csl-2 infected KB cells. The format is functional.
The test system of assay [12] is Vero. Description: Relative antiplasmodial activity to cytotoxicity in Plasmodium falciparum Csl-2 infected Vero cells. The format is functional.
The subject of assay [13] is BC. Description: Relative antiplasmodial activity to cytotoxicity in Plasmodium falciparum TM4/8.2 infected BC cells. Format: functional.
Assay [14] concerns KB. The assay can be described thus: Relative antiplasmodial activity to cytotoxicity in Plasmodium falciparum TM4/8.2 infected KB cells. Format: functional.
Assay [15] concerns KB. The assay can be described thus: Relative antiplasmodial activity to cytotoxicity in Plasmodium falciparum V1/S infected KB cells. The format is functional.
Assay [16] concerns Vero. The assay can be described thus: Relative antiplasmodial activity to cytotoxicity in Plasmodium falciparum V1/S infected Vero cells. Format: functional.
Assay [17] concerns Vero. Description: Relative antiplasmodial activity to cytotoxicity in Plasmodium falciparum TM4/8.2 infected Vero cells. Format: functional.

The IC50 is the concentration that inhibits the measured activity by half. Lower therefore signals higher potency. As a reminder, the Ki is a measure of affinity in units of concentration, obtained from inhibition or displacement. A high value points to weaker binding.

Sequence of Bifunctional dihydrofolate reductase-thymidylate synthase (Plasmodium falciparum K1) (P13922 whole entry, looked up): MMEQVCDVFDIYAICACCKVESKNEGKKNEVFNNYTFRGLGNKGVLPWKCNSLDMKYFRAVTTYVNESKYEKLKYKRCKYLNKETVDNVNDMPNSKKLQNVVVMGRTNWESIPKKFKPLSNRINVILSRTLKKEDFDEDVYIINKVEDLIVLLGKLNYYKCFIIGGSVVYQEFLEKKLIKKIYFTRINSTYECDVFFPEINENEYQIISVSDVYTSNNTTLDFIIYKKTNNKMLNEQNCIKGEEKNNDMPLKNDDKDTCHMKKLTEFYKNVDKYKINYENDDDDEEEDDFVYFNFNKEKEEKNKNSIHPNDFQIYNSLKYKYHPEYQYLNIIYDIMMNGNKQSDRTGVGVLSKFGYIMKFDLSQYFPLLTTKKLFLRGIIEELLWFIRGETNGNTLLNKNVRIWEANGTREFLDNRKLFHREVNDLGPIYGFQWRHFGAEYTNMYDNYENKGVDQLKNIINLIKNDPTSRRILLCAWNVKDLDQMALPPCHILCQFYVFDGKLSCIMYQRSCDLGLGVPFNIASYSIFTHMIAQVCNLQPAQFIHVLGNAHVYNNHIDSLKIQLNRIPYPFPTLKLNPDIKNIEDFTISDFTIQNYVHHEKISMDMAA
Sequence of Bifunctional dihydrofolate reductase-thymidylate synthase (Plasmodium falciparum K1, UniProt P13922, C59R/N51I/S108N) (P13922 whole entry, looked up, stated change not applied): as the sequence (P13922 whole entry, looked up) above
Sequence of Bifunctional dihydrofolate reductase-thymidylate synthase (Plasmodium falciparum K1, UniProt P13922, C59R/I164L/S108N) (P13922 whole entry, looked up, stated change not applied): as the sequence (P13922 whole entry, looked up) above
Sequence of Bifunctional dihydrofolate reductase-thymidylate synthase (Plasmodium falciparum K1), P13922 [UNDEFINED MUTATION] (P13922 whole entry, looked up, stated change not applied): as the sequence (P13922 whole entry, looked up) above
Sequence of Bifunctional dihydrofolate reductase-thymidylate synthase (Plasmodium falciparum K1, UniProt P13922, C59R/I164L/N51I/S108N) (P13922 whole entry, looked up, stated change not applied): as the sequence (P13922 whole entry, looked up) above

For `CC1(C)N=C(N)N=C(N)N1c1cccc(Cl)c1`, the concentration for half-maximal inhibition (IC50) with KB [1] stood at 4 µM; in the assay on Vero [2], 49 µM; in the assay with BC [3], 8.9 µM.
For the compound `Nc1nc(N)c(-c2ccccc2)c(CCCOC(=O)c2ccccc2)n1`, the inhibitory constant (Ki) in [4] stood at 0.0027 µM; in assay [5], 0.0007 µM; in [9], 0.014 µM. For the same compound, the Ratio in assay [6] is 0.8; in [7], 0.2; in assay [8], 4.1.
In the case of `CCc1nc(N)nc(N)c1-c1ccccc1`, the figures for the inhibitory constant (Ki) in assay [4], in [5] and in assay [9] were 0.025 µM, 0.003 µM and 0.032 µM, respectively.
As for `Nc1nc(N)c(-c2cccc(Cl)c2)c(CCCO)n1`, the Ki amounted to 0.029 µM in [4], 0.0023 µM in assay [5] and 0.057 µM in assay [9]. For the same compound, the IC50 with KB [1] worked out at 10.1 µM; in the assay on Vero [2] it was 22.3 µM; in the assay with BC [3], 15 µM. In addition, the Safety ratio in the assay on BC [10] is recorded as 7.9; in the assay with KB [11], 5.3; with Vero [12], 11.7; in the assay with BC [13] it was 13.6; with KB [14], 9.2; in the assay with KB [15] it was 1.6. Besides, the Safety ratio was 3.6 in the assay with Vero [16] and 20.3 in the assay on Vero [17]. The Ratio in assay [6] is 3.2; in assay [7], 0.25; in assay [8], 6.1.
On to `CC(=O)OCCCc1nc(N)nc(N)c1-c1cccc(Cl)c1`, for which the Ki turned out to be 0.0032 µM in [4], 0.0018 µM in assay [5] and 0.0314 µM in [9]. Further, the IC50 in the assay with KB [1] turned out to be 17 µM; in the assay with Vero [2] it was 50 µM; with BC [3] it was 10 µM. The Safety ratio in the assay with BC [10] worked out at 5.6; with KB [11], 9.4; with Vero [12], 27.8; in the assay with BC [13], 6.3; with KB [14], 10.6; in the assay on KB [15], 3.2. The Safety ratio in the assay on Vero [16] amounted to 9.4; in the assay with Vero [17], 31.3. In addition, the Ratio in assay [6] stood at 1; in [7], 0.6; in assay [8] it was 10.1.
`Nc1nc(N)c(-c2cccc(Cl)c2)c(CCCOC(=O)c2ccccc2)n1`: the Ki in [4] came out at 0.0008 µM; in assay [5] it was 0.0008 µM; in assay [9], 0.0036 µM. In addition, the half-maximal inhibitory concentration (IC50) in the assay with KB [1] came out at 8.4 µM; with Vero [2] it was 61 µM; in the assay with BC [3] it was 9.5 µM. In addition, the Safety ratio amounted to 5 in the assay with BC [10]; 4.4 with KB [11]; 32.1 in the assay with Vero [12]; 4.5 in the assay on BC [13]; 4 in the assay with KB [14]; 1.1 in the assay with KB [15]. Further, the Safety ratio in the assay on Vero [16] is recorded as 8.1; in the assay with Vero [17], 29. For the same compound, the results for the Ratio in assay [6], in assay [7] and in assay [8] were 0.5, 0.5 and 2.4, respectively.
With `NC1=NC(c2ccccc2)N(c2ccc(Cl)cc2)C(N)=N1` (stereo not drawn), the figures for the inhibition constant Ki in [4], in [5] and in [9] were 1.87 µM, 0.196 µM and 2.44 µM, respectively.
As to `CC(=O)OCCCc1nc(N)nc(N)c1-c1ccccc1`, the inhibition constant (Ki) in assay [4] stood at 0.018 µM; in assay [5], 0.005 µM; in assay [9] it was 0.237 µM. In addition, the Ratio in assay [6] worked out at 1.7; in assay [7], 0.5; in assay [8] it was 22.3.
Regarding `Nc1nc(N)c(-c2ccccc2)c(CCCO)n1`, the results for the Ki in assay [4], in assay [5] and in assay [9] were 0.121 µM, 0.0585 µM and 0.549 µM, respectively. The results for the Ratio in [6], in [7] and in assay [8] were 1.4, 0.7 and 6.5, respectively.
